Activity calls are given as the source filed them. The rule behind the calls is not given here.
How the values were obtained:
Mus musculus [1] = assay: Reduction in total liver ceramide level in diet-induced obese C57BL6 mouse at 1 to 60 mg/kg administered daily through oral gavage for 28 days measured 6 hrs post last dose relative to lean control; assay type: functional, organism-based
How it was run: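 Liver total ceramide levels measured in DIO mice after 4 weeks of oral dosing.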

[2] = Cmax in Sprague-Dawley rat at 1 mg/kg, iv; assay type: ADME, organism-based; set-up: dose 1 mg/kg, route intravenous; settings: in vivo
How it was run: (§1)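 Single dose to fasted male Sprague Dawley rats, IV at 1 mg/kg or oral at 3 mg/kg. Plasma levels followed to derive AUC0-24hr, Cmax, half-life, Vdss and oral bioavailability.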

[3] = biological target: T1, Serine palmitoyltransferase 1 (Homo sapiens, UniProt O15269); assay: Inhibition of human SPT1 expressed in microsomes of HEK293 cells incubated for 1hr by LC/MS analysis
T1 sequence (O15269 whole entry): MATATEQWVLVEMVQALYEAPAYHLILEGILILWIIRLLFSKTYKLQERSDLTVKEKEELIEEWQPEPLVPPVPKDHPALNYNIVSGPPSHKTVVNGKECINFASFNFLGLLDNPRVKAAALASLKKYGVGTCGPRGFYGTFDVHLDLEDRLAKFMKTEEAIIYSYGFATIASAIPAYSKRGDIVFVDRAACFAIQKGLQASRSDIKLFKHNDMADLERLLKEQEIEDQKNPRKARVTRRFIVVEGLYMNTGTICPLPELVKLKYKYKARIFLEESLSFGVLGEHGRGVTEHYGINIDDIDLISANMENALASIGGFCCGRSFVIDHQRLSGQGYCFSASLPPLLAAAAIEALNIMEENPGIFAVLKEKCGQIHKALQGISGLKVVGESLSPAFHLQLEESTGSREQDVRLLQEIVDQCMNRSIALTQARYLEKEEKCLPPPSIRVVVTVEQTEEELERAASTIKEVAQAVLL
How it was run: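 SPT source was a microsomal fraction from HEK293 cells, with serine and palmitoyl coenzyme A as substrates. Formation of 3-ketodeoxysphinganine quantified by LC/MS. Inhibition determined at 10 concentrations per compound to give IC50.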

Rattus norvegicus [4] = assay: Reduction in total plasma ceramide level in cholic acid/cholesterol-fed Sprague-Dawley rat model of dyslipidemia at 10 to 60 mg/kg administered bid through oral gavage measured after 1 week by FPLC analysis relative to vehicle-treated control; assay type: functional, organism-based
How it was run: (§2)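 Sprague Dawley rats fed a cholic acid/cholesterol diet for 14 days, then dosed orally BID for 7 days at five dose levels, n=6. Serum ceramides and VLDL and HDL cholesterol compared with vehicle (dose 0). Mean ± SEM; Dunnett's test, p<0.05.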

[5] = Toxicity in diet-induced obese C57Bl/6 mouse assessed as decrease in food intake at 10 mg/kg, po qd for 4 weeks; assay type: organism-based; settings: in vivo, 672 h
How it was run: (§3)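 Food intake monitored in DIO mice during 4 weeks of daily oral dosing.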

[6] = biological target: T2, Serine palmitoyltransferase 1 (Homo sapiens) (UniProt O15269); assay: (§4) Inhibition of SPT1 in human MCF7 cells assessed as suppression of 14C-serine incorporation into ceramide incubated for 2 hrs in presence of 4-HPR; assay type: cell-based
T2 sequence (whole entry): T1 sequence (O15269 whole entry)
How it was run: (§5)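 Human MCF-7 cells incubated 2 h with a range of compound concentrations or DMSO control media. Medium contained 14C-serine plus 25 uM 4-HPR to activate SPT. 14C-serine-labeled ceramide products quantified to give EC50.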

[7] = biological target: T1, Serine palmitoyltransferase 1; assay: as §4; assay type: cell-based; how it was run: as §5
[8] = Drug uptake in diet-induced obese C57Bl/6 mouse serum at 1 mg/kg, po qd for 4 weeks measured 6 hrs post last dose; assay type: ADME, organism-based; settings: read-out: Drug uptake
How it was run: (§6)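 Male DIO mice dosed orally for 4 weeks. Sacrificed 6 h after the last dose. Compound measured in serum (ng/mL) and liver (ng/g), and the liver:serum ratio calculated.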

[9] = Ratio of drug uptake in diet-induced obese C57Bl/6 mouse liver to serum at 3 mg/kg, po qd for 4 weeks measured 6 hrs post last dose; assay type: ADME, organism-based; how it was run: as §6
[10] = Dissociation constant, pKa of the compound; assay type: physicochemical
[11] = Volume of distribution at steady state in Sprague-Dawley rat at 1 mg/kg, iv; assay type: ADME, organism-based; settings: in vivo, read-out: Vdss; how it was run: as §1
[12] = Toxicity in diet-induced obese C57Bl/6 mouse assessed as decrease in food intake at 25 mg/kg, po qd for 4 weeks; assay type: organism-based; settings: in vivo, 672 h; how it was run: as §3
[13] = Fraction unbound in rat; assay type: ADME
[14] = Drug uptake in diet-induced obese C57Bl/6 mouse serum at 3 mg/kg, po qd for 4 weeks measured 6 hrs post last dose; assay type: ADME, organism-based; settings: read-out: Drug uptake; how it was run: as §6
[15] = Drug uptake in diet-induced obese C57Bl/6 mouse liver at 3 mg/kg, po qd for 4 weeks measured 6 hrs post last dose; assay type: ADME, organism-based; settings: read-out: Drug uptake; how it was run: as §6
[16] = Drug uptake in diet-induced obese C57Bl/6 mouse serum at 25 mg/kg, po qd for 4 weeks measured 6 hrs post last dose; assay type: ADME, organism-based; settings: read-out: Drug uptake; how it was run: as §6
[17] = Ratio of drug uptake in diet-induced obese C57Bl/6 mouse liver to serum at 10 mg/kg, po qd for 4 weeks measured 6 hrs post last dose; assay type: ADME, organism-based; how it was run: as §6
[18] = Oral bioavailability in Sprague-Dawley rat at 3 mg/kg; assay type: ADME, organism-based; settings: in vivo; how it was run: as §1
Rattus norvegicus [19] = assay: Reduction in vLDL level in cholic acid/cholesterol-fed Sprague-Dawley rat model of dyslipidemia at 1 to 60 mg/kg administered bid through oral gavage measured after 1 week by FPLC analysis relative to vehicle-treated control; assay type: functional, organism-based; how it was run: as §2
[20] = Drug uptake in diet-induced obese C57Bl/6 mouse serum at 10 mg/kg, po qd for 4 weeks measured 6 hrs post last dose; assay type: ADME, organism-based; settings: read-out: Drug uptake; how it was run: as §6
Rattus norvegicus [21] = assay: Increase in HDL level in cholic acid/cholesterol-fed Sprague-Dawley rat model of dyslipidemia administered bid through oral gavage measured after 1 week by FPLC analysis relative to vehicle-treated control; assay type: functional, organism-based; how it was run: as §2
[22] = Drug uptake in diet-induced obese C57Bl/6 mouse serum at 0.1 mg/kg, po qd for 4 weeks measured 6 hrs post last dose; assay type: ADME, organism-based; settings: read-out: Drug uptake; how it was run: as §6
Mus musculus [23] = assay: Reduction in blood glucose in diet-induced obese C57BL6 mouse at 25 mg/kg, po qd for 4 weeks by oral glucose tolerance test relative to lean control; assay type: functional, organism-based
How it was run: (§7)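 After 4 weeks of oral dosing, DIO mice underwent an oral glucose tolerance test. Insulin and glucose AUC compared with lean mice; trend assessed by ANOVA trend analysis.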

[24] = Drug uptake in diet-induced obese C57Bl/6 mouse liver at 25 mg/kg, po qd for 4 weeks measured 6 hrs post last dose; assay type: ADME, organism-based; settings: read-out: Drug uptake; how it was run: as §6
Mus musculus [25] = assay: Reduction in total plasma ceramide level in diet-induced obese C57BL6 mouse administered daily through oral gavage for 28 days measured 2 hrs post last dose relative to lean control; assay type: functional, organism-based
How it was run: (§8)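 DIO mice dosed orally for 28 days, with myriocin as positive control and lean mice as reference. Total and C18:0 plasma ceramides measured 2 h after the final dose.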

[26] = Ratio of drug uptake in diet-induced obese C57Bl/6 mouse liver to serum at 0.1 mg/kg, po qd for 4 weeks measured 6 hrs post last dose; assay type: ADME, organism-based; settings: other tissue; how it was run: as §6
[27] = Drug uptake in diet-induced obese C57Bl/6 mouse liver at 0.1 mg/kg, po qd for 4 weeks measured 6 hrs post last dose; assay type: ADME, organism-based; settings: read-out: Drug uptake; how it was run: as §6
Mus musculus [28] = assay: Reduction in plasma C18:0 ceramide level in diet-induced obese C57BL6 mouse at 1 to 60 mg/kg administered daily through oral gavage for 28 days measured 2 hrs post last dose relative to lean control; assay type: functional, organism-based; how it was run: as §8
[29] = AUC (0 to 24 hrs) in Sprague-Dawley rat at 3 mg/kg,po; assay type: ADME, organism-based; set-up: time < 24 hr, dose 3 mg/kg, route oral; settings: in vivo; how it was run: as §1
[30] = Half life in Sprague-Dawley rat at 1 mg/kg, iv; assay type: ADME, organism-based; settings: in vivo; how it was run: as §1
[31] = Drug uptake in diet-induced obese C57Bl/6 mouse liver at 1 mg/kg, po qd for 4 weeks measured 6 hrs post last dose; assay type: ADME, organism-based; settings: read-out: Drug uptake; how it was run: as §6
[32] = Ratio of drug uptake in diet-induced obese C57Bl/6 mouse liver to serum at 25 mg/kg, po qd for 4 weeks measured 6 hrs post last dose; assay type: ADME, organism-based; how it was run: as §6
[33] = Volume of distribution at steady state in Sprague-Dawley rat at 3 mg/kg,po; assay type: ADME, organism-based; settings: in vivo
How it was run: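 Male Sprague Dawley rats, fasted, single oral dose of 3 mg/kg. A parallel arm received 1 mg/kg IV. Plasma was sampled for pharmacokinetics over 0-24 hr. Steady-state volume of distribution is reported […], in mL/kg.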

[34] = Lipophilicity, log P of compound; assay type: physicochemical; settings: octanol/water
[35] = AUC (0 to 24 hrs) in Sprague-Dawley rat at 1 mg/kg, iv; assay type: ADME, organism-based; set-up: time < 24 hr, dose 1 mg/kg, route intravenous; settings: in vivo; how it was run: as §1
[36] = Drug uptake in diet-induced obese C57Bl/6 mouse liver at 10 mg/kg, po qd for 4 weeks measured 6 hrs post last dose; assay type: ADME, organism-based; settings: read-out: Drug uptake; how it was run: as §6
[37] = Half life in Sprague-Dawley rat at 3 mg/kg,po; assay type: ADME, organism-based; settings: in vivo; how it was run: as §1
[38] = Ratio of drug uptake in diet-induced obese C57Bl/6 mouse liver to serum at 1 mg/kg, po qd for 4 weeks measured 6 hrs post last dose; assay type: ADME, organism-based; how it was run: as §6
Mus musculus [39] = assay: Reduction in serum insulin in diet-induced obese C57BL6 mouse at 25 mg/kg, po qd for 4 weeks by oral glucose tolerance test relative to lean control; assay type: functional, organism-based; how it was run: as §7
[40] = Cmax in Sprague-Dawley rat at 3 mg/kg,po; assay type: ADME, organism-based; set-up: dose 3 mg/kg, route oral; settings: in vivo; how it was run: as §1
Mus musculus [41] = assay: Reduction in total plasma ceramide level in C57BL6 mouse administered through gavage after 6 hrs by mass spectrometry relative to vehicle-treated control; assay type: functional
How it was run: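 Normal C57bl6 mice given a single oral dose at six dose levels, n=3 per group. Plasma collected 6 h post dose. C16:0, C20:0, C22:0, C24:0 and C24:1 ceramides measured by mass spectrometry and summed; total reduction calculated versus vehicle. ED50 derived from the dose-response; mean ± SEM.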

[42] = Toxicity in rat assessed as induction of gastric enteropathy during 14 days toxicology study; settings: in vivo, 336 h

- Cmax [2]: 756 ng/mL
- IC50 [3]: 63.9 nM
- inhibition [6]: Dose-dependent effect
- EC50 [7]: 4220 nM
- concentration at 6 h [8]: 141 ng/mL
- Kp at 6 h [9]: 126
- pKa [10]: 4.19
- Vd [11]: 8.33 L/kg
- fraction unbound [13]: 0.02
- concentration at 6 h [14]: 665 ng/mL
- concentration at 6 h [15]: 83800 ng/g
- concentration at 6 h [16]: 1210 ng/mL
- Kp at 6 h [17]: 152
- bioavailability [18]: 33%
- concentration at 6 h [20]: 855 ng/mL
- concentration at 6 h [22]: 5 ng/mL
- concentration at 6 h [24]: 119000 ng/g
- Ratio [26]: 5292
- concentration at 6 h [27]: 26500 ng/g
- AUC(0-t) at 24 h [29]: 155 ng·h/mL
- half-life [30]: 5.17 h
- concentration at 6 h [31]: 61200 ng/g
- Kp at 6 h [32]: 99
- Vdss [33]: 126 L/kg
- logP [34]: 4.66
- AUC(0-t) at 24 h [35]: 190 ng·h/mL
- concentration at 6 h [36]: 130000 ng/g
- half-life [37]: 7.65 h
- Kp at 6 h [38]: 434
- Cmax [40]: 16.3 ng/mL
SMILES: CCCCCCC(=O)N1CCc2c(c(-c3ccc(C(C)(C)C(=O)O)cc3)nn2C)C1
- Activity (Mus musculus [1]): Active
- Activity (Rattus norvegicus [4]): Active
- Activity [5]: Non-Toxic
- Activity [12]: Toxic
- Activity (Rattus norvegicus [19]): inactive
- Activity (Rattus norvegicus [21]): Dose-dependent effect
- Activity (Mus musculus [23]): Active
- Activity (Mus musculus [25]): Dose-dependent effect
- Activity (Mus musculus [28]): Active
- Activity (Mus musculus [39]): Active
- Activity (Mus musculus [41]): Dose-dependent effect
- ED50 (Mus musculus [41]; C57BL6, po): 8.8 mg/kg
- Activity [42]: Toxic
